From PubChem
STAT1 activator: activators of IFN-gamma induced STAT1 signaling. 200,000 compounds, 2.6% hits. NIH 3T3 STAT1-luciferase reporter, luminescence; 100% = IFN-gamma alone, no compound. activation (% of control), % at 5.5 µM;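 active = activation above the screen-wide mean activation plus 3 SD, cut at about 130% in these data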
APP 5'UTR act: APP 5'UTR luciferase reporter activation | SH-SY5Y APP 5'UTR luciferase reporter, luminescence; zero percent = DMSO vehicle wells | 190,000 compounds, 1% hits | activation, % at 2 µM;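 active = activation above a set limit, based on mean plus 3 SD of controls, cut at about 140% in these data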
p97 ATPase inh: blocks human p97 ATPase activity; P55072; recombinant p97 ATPase, Kinase-Glo ATP luminescence, 3 h; inhibition, % at 8 µM; 220,000 compounds, 0.42% hits; in the data active = inhibition above about 15%
MDM2 E3 inh: Mdm2 E3 ligase (human) inhibition; cell-based MDM2 ubiquitination luciferase reporter, 2 h; 0 = plate control, 100 = twice control, blank-subtracted; signal enhancement, % at 5 µM; 210,000 compounds, 0.11% hits; AID 1230;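 active = signal enhancement of 30% or more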;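 also: luminescence tracks abundance of the self-degrading MDM2-luciferase fusion protein; higher signal means inhibition of MDM2 E3 ligase activity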
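Assay system: stable mammalian line carrying autodegrading MDM2–luciferase fusion reporter; Input: 2000 cells in each well; Compound dosing: single-point 5 µM; Schedule: 2 h compound exposure at 37 °C; Signal: SteadyLite luciferase luminescence after 15 min room-temperature reagent incubation; Evaluation: % luminescence enhancement versus blank-corrected plate control mean; Benchmarks: plate controls and plate blanks.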
Wee1 stabilizer: inhibitors of human Wee1 degradation; HeLa Luc-Wee1K328M stability, luciferase luminescence; 100% = proteasome inhibitor MG132 effect; 220,000 compounds, 1.2% hits; P30291; reporter increase, % at 5 µM; AID 1321;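 active = activation above the mean of all tested compounds plus 3 SD, set per screening run, cut at about 8.8% in these data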;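 also: cells exposed to compound for 20 h before luminescence read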
Target sequence (P30291 whole entry K328M): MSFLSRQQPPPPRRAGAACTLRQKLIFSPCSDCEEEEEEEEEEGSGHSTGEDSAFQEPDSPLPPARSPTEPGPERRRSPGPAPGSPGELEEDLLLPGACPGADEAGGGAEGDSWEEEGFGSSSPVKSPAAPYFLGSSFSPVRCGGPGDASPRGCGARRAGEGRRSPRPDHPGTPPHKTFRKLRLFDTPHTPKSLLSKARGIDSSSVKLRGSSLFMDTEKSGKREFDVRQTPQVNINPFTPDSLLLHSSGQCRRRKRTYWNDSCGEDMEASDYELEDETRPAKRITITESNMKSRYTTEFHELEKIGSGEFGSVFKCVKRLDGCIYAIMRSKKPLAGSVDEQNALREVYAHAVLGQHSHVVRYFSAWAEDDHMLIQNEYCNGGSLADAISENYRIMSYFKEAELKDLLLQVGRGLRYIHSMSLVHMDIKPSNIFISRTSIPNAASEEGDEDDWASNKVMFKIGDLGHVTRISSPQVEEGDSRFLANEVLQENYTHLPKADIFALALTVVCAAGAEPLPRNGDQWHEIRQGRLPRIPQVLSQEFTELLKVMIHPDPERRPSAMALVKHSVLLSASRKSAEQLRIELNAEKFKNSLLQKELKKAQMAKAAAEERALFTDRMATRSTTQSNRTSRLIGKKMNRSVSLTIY
NF-kB expr up: raises NF-kB expression in human neuronal cells; AID 1239; 190,000 compounds, 1.6% hits; NF-kB reporter expression; hits give high values; fold change at 12.5 µM; in the data active = fold change above about 3.3
Of the large screens only hits and unclear results are named; the others gave an inactive call. The list is not random: actives were taken first. Their share in the collection is about 4.6%.

CC(=O)C1=C(O)C(=O)N(c2nccs2)C1c1ccc(Br)cc1 (stereo not drawn)	Wee1 stabilizer 9.1
CN=Cc1sc2ccccc2c1O	none
COc1ccccc1OCC(=O)N/N=C1\CCCCc2ccccc21	none (no result: STAT1 activator, APP 5'UTR act, NF-kB expr up)
Cc1ccc(NC(=O)/C=C/c2ccc(Cl)cc2)nc1	STAT1 activator 137
O=C(/C=C\Nc1ccccn1)c1ccc(Cl)cc1	APP 5'UTR act 175
CC(O)C(=O)NCCOCCOCCNC(=O)C(C)O (stereo not drawn)	Wee1 stabilizer 9.5
COc1cccc(C(=O)/C=C/Nc2ccc(S(=O)(=O)Nc3ncccn3)cc2)c1	STAT1 activator 139
Cc1c(NC(=S)NC(NC(=O)C(C)C)C(Cl)(Cl)Cl)c(=O)n(-c2ccccc2)n1C (stereo not drawn)	none
COc1ccc(NC2=C(NCCO)C(=O)c3ccccc3C2=O)cc1	NF-kB expr up 4.31
Cc1ccc(/C=C2/NC(=O)N(Cc3ccc(Br)cc3)C2=O)o1	MDM2 E3 inh 32
CC(O)CCC(=O)NCCNC(=O)CCC(C)O (stereo not drawn)	none
O=C(Nc1ccc(S(=O)(=O)Nc2ncccn2)cc1)c1ccc(N2CCCC2=O)cc1	none (no result: STAT1 activator, APP 5'UTR act, MDM2 E3 inh, NF-kB expr up)
O=C(Nc1ccc(OC(F)F)c(Cl)c1)c1ccccn1	STAT1 activator 146.5, APP 5'UTR act 138.9, NF-kB expr up 9.44
COc1ccc(C(=O)NCC(=O)OCC(=O)NCCC2=CCCCC2)cc1	none
CC(=O)c1c(C)[nH]c(C(=O)NCCC2=CCCCC2)c1C	STAT1 activator 134.2, NF-kB expr up 3.54
CCOc1cc(/C=C(/NC(C)=O)C(=O)O)cc(Cl)c1OCc1ccc(Br)cc1	none (no result: STAT1 activator, APP 5'UTR act, NF-kB expr up)
Cc1cc(C(=O)Nc2nc3c(s2)CCCC3)no1	STAT1 activator 138.8, APP 5'UTR act 151.6, NF-kB expr up 5.12
Cc1cccc(NC2=C(NCCO)C(=O)c3ccccc3C2=O)c1	Wee1 stabilizer 9.3
CN(C)c1oc(-c2ccccc2)nc1C#N	none
O=C1NC(=O)/C(=C/c2ccccn2)S1	none (no result: STAT1 activator, APP 5'UTR act, NF-kB expr up)
O=C(Nc1cccc([N+](=O)[O-])c1)c1ccccc1	none (no result: STAT1 activator, APP 5'UTR act, NF-kB expr up)
CN1CCN(c2oc(/C=C/c3ccccc3)nc2C#N)CC1	none (no result: STAT1 activator, APP 5'UTR act, NF-kB expr up)
CCN1/C(=N\N)c2cccc3cccc1c23	none
CCc1ccc2nc(NC(=O)c3cc(C)on3)sc2c1	STAT1 activator 133.3, NF-kB expr up 3.46
Cc1cc(C)n(CCN(C)C(=O)CCc2nnc(CCC3CCCCC3)o2)n1	STAT1 activator 140
CCN1CCN(c2ccc(NC(=O)c3ccccc3F)cc2Cl)CC1	STAT1 activator 131.7
CCC(=O)Nc1ccc2oc(-c3cccc(C)c3)nc2c1	APP 5'UTR act 190, NF-kB expr up 3.5
CCOC(=O)c1c(OCCO)nn(-c2ccccc2)c1N	none
Cc1cccc(NC(=O)c2ccc(NC(C)c3ccccc3)c([N+](=O)[O-])c2)n1 (stereo not drawn)	none (no result: MDM2 E3 inh, NF-kB expr up)
CCOC(=O)Cc1csc(NC(=O)c2c(-c3ccccc3)noc2C)n1	none
O=C(O)CCC(=O)Nc1ccccc1C(=O)NCCc1ccccc1	STAT1 activator 135
Nc1ccc2c(c1)C(=O)C(=O)c1ccccc1-2	p97 ATPase inh 31
C/C(=N\NC(=O)c1ccn(C)n1)c1ccc(NC(=O)C2CCCC2)cc1	STAT1 activator 135.3
O=C(Nc1ccc2c(c1)OCCO2)c1cnc2n(c1=O)CCS2	STAT1 activator 142
CCN1CCN(c2ccc(NC(=O)c3ccc(C#N)cc3F)cc2Cl)CC1	none
COc1ccnc(CSC(N)=Nc2cccc(C(F)(F)F)c2)c1	none
CC1N/C(=C\C(=O)c2ccccc2)N(O)C1(C)C (stereo not drawn)	STAT1 activator 134.0
CCN(CC)c1ccc(-n2cc3c(=O)n(C)c(=O)n(C)c3c2)cc1	none
COCCCN1CN(S(=O)(=O)c2cccs2)c2nc3ccccc3nc21	none (no result: STAT1 activator, APP 5'UTR act, NF-kB expr up)
Cc1cc(OCc2cn3cccnc3n2)ccc1Cl	STAT1 activator 131
C=CCN(C(=O)CSC1=NC(=O)CN1C(C)=O)c1nc(C)c(-c2ccccc2)s1	none
Cc1cc(=O)n(-c2ccc(C(=O)O)cc2)[nH]1	none
Cc1cccc(C)c1NC(=O)c1cccc(COc2cc(Cl)ccc2Cl)c1	Wee1 stabilizer 9.0
CCOC(=O)c1c(N2C(=O)Nc3ccccc3N2O)sc2c1CCCCC2	none
Cc1ccc(OC(=O)CCC(=O)NC(C)c2ccccc2)cc1 (stereo not drawn)	none
Cc1ccsc1/C=N/NC(=O)C1CC(=O)N(c2ccccc2)C1 (stereo not drawn)	none
O=C(CCc1nnc(-c2ccccc2)o1)NC1CCCCC1	STAT1 activator 130
CCOc1ccccc1NC(=O)Nc1ccc(CC#N)cc1	Wee1 stabilizer 10.3 (no result: STAT1 activator, APP 5'UTR act, NF-kB expr up)
Cc1ccc(CSc2nc3ccccc3cc2C=O)cc1	Wee1 stabilizer 10
O=C(NCC(O)CO)c1ccc2[nH]c3ccccc3c2c1 (stereo not drawn)	none
CC(C)Oc1ccc(CNC(=S)N/N=C/c2cccnc2)cc1	Wee1 stabilizer 9.2
CS(=O)(=O)Oc1ccc(Br)cc1/C=C1/N=C(c2ccco2)OC1=O	none
CCOC(=O)c1ccccc1NC(=O)C(C)Oc1ccccc1 (stereo not drawn)	Wee1 stabilizer 9.7
COc1ccc2[nH]c(C(=O)O)c(CCNC(C)=O)c2c1	MDM2 E3 inh 40.0
CC(C)c1nnc(NC(=O)c2cccs2)s1	STAT1 activator 129 (no result: APP 5'UTR act)
O=[N+]([O-])c1cccnc1NCCNc1ncc(C(F)(F)F)cc1Cl	STAT1 activator 137.2
O=C(CCC1CCCCC1)Nc1ccccc1-c1ccccc1	none
CCOC(=O)c1c(NC(NC(C)=O)C(Cl)(Cl)Cl)sc2c1CCCC2 (stereo not drawn)	none
O=C(CCNc1ccc(F)c(Cl)c1)c1ccco1	none
O=C(N/C=C/c1ccccc1)Nc1ccc(Cl)cc1	STAT1 activator 141.0
O=C(N/N=C/c1cccc([N+](=O)[O-])c1)c1ccc(COc2ccccc2-c2ccccc2)cc1	none
CCCn1nc(Oc2nc(N(C)C)nc(N(C)C)n2)ccc1=O	none
CCOC(=O)c1cnn(-c2cc(C(C)(C)C)nc3c(-c4ccccc4)c(C)nn23)c1N	none
CC(=O)Nc1ccc(N2CCCC2)cc1	none
Cc1cccc(S(=O)(=O)C(C#N)c2nc3ccccc3nc2N2CCCC2)c1 (stereo not drawn)	p97 ATPase inh 20
O=C(N/C=C/n1cnc2cc(C(F)(F)F)ccc21)c1ccccc1F	none
COCCNC(=O)/C(C#N)=C/c1c(N2CC(C)OC(C)C2)nc2ccccn2c1=O (stereo not drawn)	none
